This passage reports cytotoxicity results from ChEMBL document CHEMBL4513216, “Probing the Open Global Health Chemical Diversity Library for Multistage-Active Starting Points for Next-Generation Antimalarials” (ACS Infect Dis, 2020).

The nature of this data set: Toxicity liver stage against HepG2, at 10uM. In kind it is cell-based. Set-up: test concentration 10 uM, cell line HepG2-A16-CD81EGFP. The note with it: human, HepG2-A16-CD81EGFP cells; read-out: INHIBITION
The method in brief: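 Uninfected HepG2-A16-CD81EGFP cells, 3 × 10^3 per well, 1536-well, plated on prespotted compound at 10 μM final, parasite-free screening media added to match infected plates; puromycin 10 μM positive, DMSO 0.5% negative; run in parallel with 48 h PbLuc assay at 37 °C, 5% CO2; viability by CellTiter-Glo luminescence, normalized to controls.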
`NC(=O)Cn1c(CO)cnc1SCC(=O)NCc1ccccc1`: the cytotoxicity at 10 µM was 0.252%.

Turning to `CN1CCN([C@@H]2CCN(C(N)=O)[C@H]2Cc2ccccc2)CC1`, the cytotoxicity at 10 µM came out at 2.41%.

In the case of `CCO[C@@H]1CC[C@H]2[C@H]1OCCN2S(=O)(=O)c1cn(C)cn1`, the cytotoxicity at 10 µM was 5.59%.

Regarding `Cc1ccc(N2N=C(C(=O)NCC3CC3)S(=O)(=O)c3cccnc32)cc1`, the cytotoxicity at 10 µM turned out to be 6.72%.

In the case of `CC(C)(C)c1csc(CCNC(=O)C(c2ccccc2)n2cnnn2)n1` (stereo unspecified), the cytotoxicity at 10 µM amounted to 6.53%.

In the case of `CCOc1ccc(-n2nnc(C(=O)O)c2-c2ccncc2)cc1`, the cytotoxicity at 10 µM is -4.14%.

Take `c1cnc(NCc2noc3c2CN(C2CCOCC2)CC3)nc1`: the cytotoxicity at 10 µM was -6.23%.

As to `C/N=C1/c2cc3cc(OC)ccc3n2CCN1C`, the cytotoxicity at 10 µM was 3.34%.

`COCCNC(=O)Cn1cc2c(n1)c(C)nn2C`: the cytotoxicity at 10 µM was determined as 4.6%.

As for `Cc1cc2c(cc1Cl)C=CC1(CCN(CC(=O)N3CCOCC3)CC1)O2`, the cytotoxicity at 10 µM was -1.7%.

Turning to `CN(C)C(=O)CN1CCC(c2c(C(N)=O)sc3ncccc23)C1` (stereo unspecified), the cytotoxicity at 10 µM was 8.42%.

Take `COc1cccc([C@@]2(O)CC[C@@H]3CN(C(=O)c4c[nH]nc4C)C[C@@H]32)c1`: the cytotoxicity at 10 µM was determined as 2.67%.

For the compound `O=S(=O)(Nc1ccc(N2CCOCC2)cn1)c1cccc(F)c1`, the cytotoxicity at 10 µM was -9.68%.

For the compound `COc1c(F)cc(NCC(=O)NC(C)(C#N)C2CC2)cc1F` (stereo unspecified), the cytotoxicity at 10 µM is -3.82%.

As for `CC(C)(C)c1ccc2c(c1)CCN2C(=O)c1[nH]c(=O)[nH]c(=O)c1N`, the cytotoxicity at 10 µM came out at 7.22%.

For `Brc1cnc(NCCCOCC2CCOCC2)nc1`, the cytotoxicity at 10 µM is 16.8%.

With `CCn1c(=O)n(CCC(=O)N(C)Cc2ccc(C)o2)c2ccccc21`, the cytotoxicity at 10 µM is -2.42%.

`O=C(c1ccc(Cl)cn1)N1CCC(COCc2ccccc2)C1` (stereo unspecified): the cytotoxicity at 10 µM stood at 5.88%.

As for `Cc1cc(NC(=O)CNc2ccc(Br)cc2F)on1`, the cytotoxicity at 10 µM was -28.1%.

Consider `O=C(CC1OCCc2ccsc21)NCC1CC1` (stereo unspecified), for which the cytotoxicity at 10 µM stood at 7.18%.

As for `CN(Cc1ccc2c(c1)OCO2)Cc1nc(-c2ccco2)no1`, the cytotoxicity at 10 µM was -1.64%.

As for `Cn1ncnc1CCNC(=O)c1cc(Cl)c(Cl)n1C`, the cytotoxicity at 10 µM is -5.12%.

On to `CC(C)Oc1ccc(CNC(=O)c2cc(C(N)=O)cs2)cc1F`, for which the cytotoxicity at 10 µM was 12.6%.

With `CCOc1ccccc1C(CC(=O)N(C)C)NC(C)=O` (stereo unspecified), the cytotoxicity at 10 µM was -4.67%.

Regarding `CNS(=O)(=O)c1ccc(CNC(=O)c2ccccn2)cc1`, the cytotoxicity at 10 µM came to 10.2%.

Turning to `CNC(=O)CN1CCCC1c1ccccc1Br` (stereo unspecified), the cytotoxicity at 10 µM is -2.22%.

`Cc1cc(NC(C)C(=O)NCC(F)(F)F)nc(-c2ccncc2)n1` (stereo unspecified): the cytotoxicity at 10 µM came to 4.96%.

Take `O=C1CCN(C(=O)c2ncoc2-c2ccco2)c2ncccc2N1`: the cytotoxicity at 10 µM was -3.58%.

As to `CC(C)(C)OC(=O)N1CSC[C@@H]1C(=O)NCc1ccc(C#N)cc1`, the cytotoxicity at 10 µM was found to be 11.6%.

Regarding `O=C(c1ccncc1)N1CCCC1c1cccc(Br)c1` (stereo unspecified), the cytotoxicity at 10 µM turned out to be 16.9%.

On to `CN(C)C(=O)N1CCN(C(=O)c2ccn3cncc3c2)CC1`, for which the cytotoxicity at 10 µM is -9.96%.

With `Cc1cc2ncc(C(C)NCc3cccnc3)c(C)n2n1` (stereo unspecified), the cytotoxicity at 10 µM was -0.0764%.

In the case of `CN1CCCC(N(C)S(=O)(=O)c2cccc3ncccc23)C1` (stereo unspecified), the cytotoxicity at 10 µM was -6.46%.

With `Cc1ccc(-c2noc(C(C)(C)NS(C)(=O)=O)n2)cc1F`, the cytotoxicity at 10 µM was 2.77%.

For the compound `FC(F)(F)c1cc(NCCCn2cccn2)nc(-c2cccnc2)n1`, the cytotoxicity at 10 µM was 8.06%.

In the case of `c1ccc2[nH]c(C3CCN(Cc4noc(C5CC5)n4)CC3)cc2c1`, the cytotoxicity at 10 µM is 7.67%.

With `Cn1ccnc(Sc2cccc(C#N)c2)c1=O`, the cytotoxicity at 10 µM came out at 4.64%.

For `CC(NCc1ccc(Cl)o1)c1nnc2n1CCCC2` (stereo unspecified), the cytotoxicity at 10 µM is -15.9%.

For `CNC(=O)NC(=O)CN1CCC(c2c[nH]c3ccc(OC)cc23)CC1`, the cytotoxicity at 10 µM was 21.4%.

In the case of `Cc1ccccc1C(=O)NCc1ccc(N2CCNC(=O)C2)cc1`, the cytotoxicity at 10 µM was -9.67%.

Take `CN(CC(N)=O)S(=O)(=O)c1ccc(F)cc1Cl`: the cytotoxicity at 10 µM was -11.9%.

For `COCC(=O)N(C)Cc1cccc(Cl)c1`, the cytotoxicity at 10 µM is -10.8%.

As to `COc1ccc(CNC(=O)NC2CCC(O)CC2)c(C(F)(F)F)c1` (stereo unspecified), the cytotoxicity at 10 µM is -12%.

For `CCC(CO)N(Cc1ccc(C(=O)O)cc1)Cc1ccsc1` (stereo unspecified), the cytotoxicity at 10 µM was found to be 2.17%.

For the compound `Cc1nc2c(c(=O)[nH]1)CCN(C(=O)c1[nH]nc3c1CC(C)CC3)C2` (stereo unspecified), the cytotoxicity at 10 µM amounted to 13.4%.

For the compound `CSCCC(O)C(=O)N1CCC(OCc2cccnc2)CC1` (stereo unspecified), the cytotoxicity at 10 µM came out at 3.96%.

Regarding `O=C(Cc1ccc(CO)cc1)N1CCN(c2ccccc2Cl)C(=O)C1`, the cytotoxicity at 10 µM turned out to be 6.39%.

For `CCc1ccc2ncn(Cc3ncc[nH]3)c(=O)c2c1`, the cytotoxicity at 10 µM amounted to 11.1%.

Turning to `CC(C)=CCC1(C(=O)O)CCCN(c2ccnc(N)n2)C1` (stereo unspecified), the cytotoxicity at 10 µM is -13.7%.

In the case of `CN(C)c1ccccc1C(=O)N1C[C@@H](CN2CCC(O)CC2)[C@@H](CO)C1`, the cytotoxicity at 10 µM came to 3.11%.

Turning to `CC(C)c1cc(CN(C)C(=O)CN2CCCCC2=O)no1`, the cytotoxicity at 10 µM is 8.01%.

In the case of `CC(NCc1cc(O)c2cccc(F)c2n1)c1ccc(S(C)(=O)=O)cc1` (stereo unspecified), the cytotoxicity at 10 µM came to 4.03%.

In the case of `c1cn(CC2CCOCC2)c(-c2cc(CN3CCCC3)cs2)n1`, the cytotoxicity at 10 µM is -2.96%.

As for `COCCc1noc(CN(C)C(=O)C2COc3ccccc3C2)n1` (stereo unspecified), the cytotoxicity at 10 µM is 8.63%.

`CN(C)c1cnn(CC(=O)N2CCCCCC2)c(=O)c1`: the cytotoxicity at 10 µM was -10.6%.

On to `CCc1cc(N(C)CCC(O)c2ccccc2)n2nccc2n1` (stereo unspecified), for which the cytotoxicity at 10 µM is -1.14%.

Turning to `CNc1cc(C)nc(-c2cc(NC3CCNCC3)nc3[nH]ccc23)n1`, the cytotoxicity at 10 µM is -2.98%.

For the compound `COCCN1CCC(CN(CC2CCCO2)C(=O)Cn2cccn2)CC1` (stereo unspecified), the cytotoxicity at 10 µM was -3.79%.

Regarding `CS(=O)(=O)N[C@H]1CN(CCOCc2ccccc2)C[C@@H]1C1CC1`, the cytotoxicity at 10 µM is -1.1%.

In the case of `CCn1ncnc1CN1CCC(CNC(=O)c2cccc(C)n2)C1` (stereo unspecified), the cytotoxicity at 10 µM was found to be 8.57%.

Turning to `CCn1c(CN2CCCC2)nnc1C1CCN(Cc2cccnc2)CC1`, the cytotoxicity at 10 µM is 3.33%.

Consider `Cn1nc2c(c1NC(=O)c1ccc(C3CCCN3C3CCC3)s1)CCC2` (stereo unspecified), for which the cytotoxicity at 10 µM was -5.08%.

In the case of `Cc1ccccc1-c1cccc(CN2C[C@H]3C(=O)NC[C@@]3(C(=O)O)C2)c1`, the cytotoxicity at 10 µM is -0.147%.

As for `O=S1(=O)COCCN1Cc1cccc(Cl)c1`, the cytotoxicity at 10 µM was -11.4%.

On to `Cn1cccc1C(=O)N1CCCN(CCCc2ccccc2)CC1`, for which the cytotoxicity at 10 µM is -16.4%.

For `CCC1CN(C(=O)c2ccc(=O)[nH]c2)CCC(=O)N1Cc1ccccc1` (stereo unspecified), the cytotoxicity at 10 µM is -17.6%.

`Cc1nn(C)cc1-c1cc(C(F)(F)F)c2c(C)nn(CC(=O)O)c2n1`: the cytotoxicity at 10 µM is -4.79%.

With `CC(c1cccc(Cl)c1)N(C)Cc1nc2c(cnn2C)c(=O)[nH]1` (stereo unspecified), the cytotoxicity at 10 µM is -10.5%.

For `Cc1nc(CNC(=O)N(C)Cc2cnn(C)c2)cs1`, the cytotoxicity at 10 µM was -14.3%.

On to `Cc1cc(C)n(CC2CCCN2C(=O)c2cccn3ccnc23)n1` (stereo unspecified), for which the cytotoxicity at 10 µM is -7.45%.

Take `Cc1nnc2n1CCN(C(C(=O)NC(C)C)c1ccccc1)C2` (stereo unspecified): the cytotoxicity at 10 µM is -5.92%.

For `Cc1nc(C(=O)N2CCCN(Cc3cnn(C)c3)CC2)ccc1C#N`, the cytotoxicity at 10 µM was -0.514%.

Take `Cc1nc(C2CCCN2C(=O)c2csc3c2CCCC3)no1` (stereo unspecified): the cytotoxicity at 10 µM is -10.3%.

For the compound `Cc1cc(C2CCCN2C(=O)c2cc3c(s2)CCC3)no1` (stereo unspecified), the cytotoxicity at 10 µM was -11%.

Consider `COc1cccc(C2CCCN2CCCNS(C)(=O)=O)c1` (stereo unspecified), for which the cytotoxicity at 10 µM was -2%.

Turning to `Cc1nc(C)n(CC2CCCN2Cc2cn3cc(Cl)ccc3n2)n1` (stereo unspecified), the cytotoxicity at 10 µM was -16.7%.

With `COc1ccc(S(=O)(=O)N2CCc3ccc(F)cc32)cc1C(=O)O`, the cytotoxicity at 10 µM is -11.4%.

`Cc1cccc(CNC(C)c2ccc(OCC(=O)NC3CC3)cc2)c1` (stereo unspecified): the cytotoxicity at 10 µM was -10%.

As for `c1ccc(-n2ccc(CN3CCCC(Cn4cncn4)C3)n2)cc1` (stereo unspecified), the cytotoxicity at 10 µM is -16%.

For `Cc1ccc(-c2nc(CN3CCN(CC(=O)N(C)C)CC3)cs2)o1`, the cytotoxicity at 10 µM is -22%.

`CCCc1nc(CN2CCOC(Cn3cncn3)C2)no1` (stereo unspecified): the cytotoxicity at 10 µM was -7.03%.

Consider `Cc1ccccc1Cc1cnc(NC(=O)C2CNC(=O)N2)s1` (stereo unspecified), for which the cytotoxicity at 10 µM was -3.37%.

In the case of `O=C(COCC1CC1)N1CCCC(n2ccnc2)C1` (stereo unspecified), the cytotoxicity at 10 µM was 0.0481%.

Turning to `CNS(=O)(=O)c1cccc(CNC(=O)c2c(C)nn(C)c2C)c1`, the cytotoxicity at 10 µM is 9.26%.

Turning to `COc1ccccc1OCCC(=O)N1CCCC1Cn1cc(C)cn1` (stereo unspecified), the cytotoxicity at 10 µM turned out to be 6.02%.

With `c1cnnc(N2CCCC(NCc3ccc(-n4ccnc4)cc3)C2)c1` (stereo unspecified), the cytotoxicity at 10 µM was 0.866%.

As for `CCOc1ccc(CC(=O)N2CCN(c3nccn3C)CC2)cc1`, the cytotoxicity at 10 µM came to 6.85%.

As to `COCCN1CCC2(C1)c1ccccc1S(=O)(=O)N2Cc1ccccc1` (stereo unspecified), the cytotoxicity at 10 µM was determined as 10.5%.

For `CN(C)CC(=O)N1CCC2(CCc3cc(-c4cccnc4)ccc32)CC1`, the cytotoxicity at 10 µM came to 4.01%.

In the case of `c1ccc(CN2C[C@@H]3CCCO[C@@H]3[C@H](Nc3ccccn3)C2)nc1`, the cytotoxicity at 10 µM is -7.39%.

Consider `Cc1nc(CN2C(=O)COC3(CCN(Cc4nccs4)CC3)C2C)cs1` (stereo unspecified), for which the cytotoxicity at 10 µM is -10.4%.

In the case of `CN(Cc1ccco1)[C@@H]1CN(Cc2ccco2)[C@@H]2CCCO[C@H]12`, the cytotoxicity at 10 µM is 1.41%.

For `CCOC(=O)[C@]12CCCN(Cc3nccs3)C[C@H]1CN(CCN(C)C)C2`, the cytotoxicity at 10 µM was -9.82%.

As for `COCCN1C(=O)CCC12CCC(NCc1ccc(OC)cc1)CC2` (stereo unspecified), the cytotoxicity at 10 µM turned out to be 11.5%.

For `Cc1ccoc1C1=NNC(=CN2CCn3c(nnc3C(C)C)C2)O1`, the cytotoxicity at 10 µM was -13.1%.

Take `O=C(Cn1ccc(=O)cc1)N1C[C@@H]2CC[C@H]1CN(c1ncccn1)C2`: the cytotoxicity at 10 µM worked out at 4.52%.
